What was measured:
Rattus norvegicus [1] = assay: Antiinflammatory activity in po dosed albino rat assessed as inhibition of carrageenan-induced paw edema administered 30 mins prior to challenge; type: functional
Rattus norvegicus [2] = assay: Antiinflammatory activity in albino rat assessed as inhibition of carrageenan-induced paw edema at 20 mg/kg, po administered 30 mins prior to challenge relative to control; type: functional
Method in brief: (§1)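 Groups of five rats (200–230 g) were dosed orally. After 30 min, 0.2 ml of 1% carrageenan in 0.9% NaCl was injected subcutaneously into the hind-paw plantar aponeurosis. Paw volume was read by water plethysmometer before and at 3 h. % inhibition = (1 − vt/vc) × 100, using mean relative oedema changes against five carrageenan-only controls.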

Oryctolagus cuniculus = organism: Oryctolagus cuniculus; assay: Inhibition of cyclooxygenase in rabbit colon microsomes assessed as reduction in conversion of arachidonic acid to PGE2 at 10 uM by liquid scintillation spectrometry relative to control
Method in brief: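 Rabbit distal colon mucosa (2–3 g) was homogenized in 0.1 M Tris pH 8.0, and the microsomal pellet was used fresh. Microsomes were incubated with the test agent for 10 min at 37 °C in Tris-HCl pH 8.0 with 2 mM reduced glutathione, L-tryptophan and hematin. Products were separated by isocratic HPLC (150 mM orthophosphoric acid pH 3.5, 30% acetonitrile; UV 214 nm), and PGE2-co-eluting radioactivity was counted by liquid scintillation.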

Rattus norvegicus [3] = assay: Toxic ulcerogenic effect in albino rat assessed as incidence of ulcer at 400 mg/kg, po; type: toxicity, organism-based; design: dose 400 mg/kg, route oral; settings: in vivo
Method in brief: (§2)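 Rats (200–230 g) in groups of 10 were fasted 24 h, then given the compound orally. They were killed 5 h after dosing. Stomach and small intestine were examined under a microscope for hyperemia, epithelial shedding, petechiae, frank haemorrhage, and erosion or ulceration with or without perforation. Any of these criteria counted as ulcerogenic.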

Rattus norvegicus [4] = assay: Toxic ulcerogenic effect in albino rat assessed as incidence of ulcer at 200 mg/kg, po; type: toxicity, organism-based; design: dose 200 mg/kg, route oral; settings: in vivo; method in brief: as §2
Rattus norvegicus [5] = assay: Antiinflammatory activity in albino rat assessed as inhibition of carrageenan-induced paw edema at 80 mg/kg, po administered 30 mins prior to challenge relative to control; type: functional; method in brief: as §1
[6] = Acute toxicity in albino rat assessed as mortality after 24 hrs; type: organism-based; settings: in vivo, read-out: ALD50
Method in brief: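 Albino rats (200–230 g), groups of 10, given test compounds intraperitoneally at several dose levels. Percent mortality per group recorded 24 h after dosing. ALD50 calculated from the mortality data by a previously described method.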

Rattus norvegicus [7] = assay: Toxic ulcerogenic effect in albino rat assessed as incidence of hyperemia at 200 mg/kg, po; type: toxicity, organism-based; design: dose 200 mg/kg, route oral; settings: in vivo; method in brief: as §2
Rattus norvegicus [8] = assay: Toxic ulcerogenic effect in albino rat assessed as incidence of hyperemia at 400 mg/kg, po; type: toxicity, organism-based; design: dose 400 mg/kg, route oral; settings: in vivo; method in brief: as §2
Rattus norvegicus [9] = assay: Toxic ulcerogenic effect in albino rat assessed as incidence of hyperemia at 100 mg/kg, po; type: toxicity, organism-based; design: dose 100 mg/kg, route oral; settings: in vivo; method in brief: as §2
Rattus norvegicus [10] = assay: Toxic ulcerogenic effect in albino rat assessed as incidence of ulcer at 100 mg/kg, po; type: toxicity, organism-based; design: dose 100 mg/kg, route oral; settings: in vivo; method in brief: as §2
Rattus norvegicus [11] = assay: Antiinflammatory activity in albino rat assessed as inhibition of carrageenan-induced paw edema at 40 mg/kg, po administered 30 mins prior to challenge relative to control; type: functional; method in brief: as §1

## Brc1ccccc1OCC1=NCCO1
Rattus norvegicus [1]
  ED50: 62.5 mg/kg
Rattus norvegicus [2]
  inhibition in vivo at 20 mg/kg: 20.1%
Oryctolagus cuniculus
  inhibition: 40%
Rattus norvegicus [3]
  Activity: 40%
Rattus norvegicus [4]
  Activity: 20%
Rattus norvegicus [5]
  inhibition in vivo at 80 mg/kg: 62.8%
[6]
  LD50 at 24 h: > 1000 mg/kg
Rattus norvegicus [7]
  Activity: 90%
Rattus norvegicus [8]
  Activity: 100%
Rattus norvegicus [9]
  Activity: 70%
Rattus norvegicus [10]
  Activity: 10%
Rattus norvegicus [11]
  inhibition in vivo at 40 mg/kg: 29.1%

## COc1ccc(OCC2=NCCO2)cc1
Rattus norvegicus [1]
  ED50: 77.2 mg/kg
Rattus norvegicus [2]
  inhibition in vivo at 20 mg/kg: 16.6%
Oryctolagus cuniculus
  inhibition: 70%
Rattus norvegicus [3]
  Activity: 15%
Rattus norvegicus [4]
  Activity: 10%
Rattus norvegicus [5]
  inhibition in vivo at 80 mg/kg: 64.1%
[6]
  LD50 at 24 h: > 1000 mg/kg
Rattus norvegicus [7]
  Activity: 70%
Rattus norvegicus [8]
  Activity: 90%
Rattus norvegicus [9]
  Activity: 50%
Rattus norvegicus [10]
  Activity: 5%
Rattus norvegicus [11]
  inhibition in vivo at 40 mg/kg: 33.2%

## CCCCC1C(=O)N(c2ccccc2)N(c2ccccc2)C1=O [PHENYLBUTAZONE]
Rattus norvegicus [2]
  inhibition in vivo at 20 mg/kg: 31.3%
Oryctolagus cuniculus
  inhibition: 60%
Rattus norvegicus [3]
  Activity: 90%
Rattus norvegicus [4]
  Activity: 60%
Rattus norvegicus [5]
  inhibition in vivo at 80 mg/kg: 57.2%
Rattus norvegicus [7]
  Activity: 60%
Rattus norvegicus [8]
  Activity: 90%
Rattus norvegicus [9]
  Activity: 30%
Rattus norvegicus [10]
  Activity: 30%
Rattus norvegicus [11]
  inhibition in vivo at 40 mg/kg: 35.5%

## Clc1ccc(OCC2=NCCO2)cc1
Rattus norvegicus [1]
  ED50: 51.2 mg/kg
Rattus norvegicus [2]
  inhibition in vivo at 20 mg/kg: 30.3%
Rattus norvegicus [3]
  Activity: 12%
Rattus norvegicus [4]
  Activity: 20%
Rattus norvegicus [5]
  inhibition in vivo at 80 mg/kg: 94.1%
[6]
  LD50 at 24 h: > 1000 mg/kg
Rattus norvegicus [7]
  Activity: 60%
Rattus norvegicus [8]
  Activity: 90%
Rattus norvegicus [9]
  Activity: 30%
Rattus norvegicus [10]
  Activity: 10%
Rattus norvegicus [11]
  inhibition in vivo at 40 mg/kg: 48.2%

## CC(=O)Oc1ccccc1C(=O)O [ASPIRIN]
Rattus norvegicus [2]
  inhibition in vivo at 20 mg/kg: 30.4%
Oryctolagus cuniculus
  inhibition: 65%
Rattus norvegicus [3]
  Activity: 90%
Rattus norvegicus [4]
  Activity: 90%
Rattus norvegicus [5]
  inhibition in vivo at 80 mg/kg: 59.6%
Rattus norvegicus [7]
  Activity: 60%
Rattus norvegicus [8]
  Activity: 90%
Rattus norvegicus [9]
  Activity: 30%
Rattus norvegicus [10]
  Activity: 80%
Rattus norvegicus [11]
  inhibition in vivo at 40 mg/kg: 35.5%

## Fc1ccccc1OCC1=NCCO1
Rattus norvegicus [1]
  ED50: 76.2 mg/kg
Rattus norvegicus [2]
  inhibition in vivo at 20 mg/kg: 20.6%
Oryctolagus cuniculus
  inhibition: 65%
Rattus norvegicus [3]
  Activity: 20%
Rattus norvegicus [4]
  Activity: 15%
Rattus norvegicus [5]
  inhibition in vivo at 80 mg/kg: 60.1%
[6]
  LD50 at 24 h: > 1000 mg/kg
Rattus norvegicus [7]
  Activity: 60%
Rattus norvegicus [8]
  Activity: 80%
Rattus norvegicus [9]
  Activity: 40%
Rattus norvegicus [10]
  Activity: 10%
Rattus norvegicus [11]
  inhibition in vivo at 40 mg/kg: 30.5%

## Cc1cc(OCC2=NCCO2)ccc1Cl
Rattus norvegicus [1]
  ED50: 60.2 mg/kg
Rattus norvegicus [2]
  inhibition in vivo at 20 mg/kg: 22.2%
Oryctolagus cuniculus
  inhibition: 87%
Rattus norvegicus [3]
  Activity: 40%
Rattus norvegicus [4]
  Activity: 30%
Rattus norvegicus [5]
  inhibition in vivo at 80 mg/kg: 77.1%
[6]
  LD50 at 24 h: > 1000 mg/kg
Rattus norvegicus [7]
  Activity: 70%
Rattus norvegicus [8]
  Activity: 100%
Rattus norvegicus [9]
  Activity: 50%
Rattus norvegicus [10]
  Activity: 20%
Rattus norvegicus [11]
  inhibition in vivo at 40 mg/kg: 45.4%

## Brc1ccc(OCC2=NCCO2)cc1
Rattus norvegicus [1]
  ED50: 65.5 mg/kg
Rattus norvegicus [2]
  inhibition in vivo at 20 mg/kg: 35.5%
Oryctolagus cuniculus
  inhibition: 60%
Rattus norvegicus [3]
  Activity: 15%
Rattus norvegicus [4]
  Activity: 10%
Rattus norvegicus [5]
  inhibition in vivo at 80 mg/kg: 60.1%
[6]
  LD50 at 24 h: > 1000 mg/kg
Rattus norvegicus [7]
  Activity: 80%
Rattus norvegicus [8]
  Activity: 100%
Rattus norvegicus [9]
  Activity: 60%
Rattus norvegicus [10]
  Activity: 5%
Rattus norvegicus [11]
  inhibition in vivo at 40 mg/kg: 48.5%

## O=[N+]([O-])c1ccccc1OCC1=NCCO1
Rattus norvegicus [1]
  ED50: 70.1 mg/kg
Rattus norvegicus [2]
  inhibition in vivo at 20 mg/kg: 20.5%
Oryctolagus cuniculus
  inhibition: 30%
Rattus norvegicus [3]
  Activity: 45%
Rattus norvegicus [4]
  Activity: 25%
Rattus norvegicus [5]
  inhibition in vivo at 80 mg/kg: 50.5%
[6]
  LD50 at 24 h: > 1000 mg/kg
Rattus norvegicus [7]
  Activity: 55%
Rattus norvegicus [8]
  Activity: 90%
Rattus norvegicus [9]
  Activity: 30%
Rattus norvegicus [10]
  Activity: 20%
Rattus norvegicus [11]
  inhibition in vivo at 40 mg/kg: 35.5%

## O=[N+]([O-])c1cccc(OCC2=NCCO2)c1
Rattus norvegicus [1]
  ED50: 75.5 mg/kg
Rattus norvegicus [2]
  inhibition in vivo at 20 mg/kg: 15.5%
Rattus norvegicus [3]
  Activity: 80%
Rattus norvegicus [4]
  Activity: 30%
Rattus norvegicus [5]
  inhibition in vivo at 80 mg/kg: 46.5%
[6]
  LD50 at 24 h: > 1000 mg/kg
Rattus norvegicus [7]
  Activity: 35%
Rattus norvegicus [8]
  Activity: 55%
Rattus norvegicus [9]
  Activity: 20%
Rattus norvegicus [10]
  Activity: 45%
Rattus norvegicus [11]
  inhibition in vivo at 40 mg/kg: 29.4%

## Cc1ccc(OCC2=NCCO2)c(C)c1
Rattus norvegicus [1]
  ED50: 57.3 mg/kg
Rattus norvegicus [2]
  inhibition in vivo at 20 mg/kg: 31.4%
Rattus norvegicus [3]
  Activity: 18%
Rattus norvegicus [4]
  Activity: 25%
Rattus norvegicus [5]
  inhibition in vivo at 80 mg/kg: 85.5%
[6]
  LD50 at 24 h: > 1000 mg/kg
Rattus norvegicus [7]
  Activity: 50%
Rattus norvegicus [8]
  Activity: 75%
Rattus norvegicus [9]
  Activity: 25%
Rattus norvegicus [10]
  Activity: 15%
Rattus norvegicus [11]
  inhibition in vivo at 40 mg/kg: 46.5%

## O=[N+]([O-])c1ccc(OCC2=NCCO2)cc1
Rattus norvegicus [1]
  ED50: 60.5 mg/kg
Rattus norvegicus [2]
  inhibition in vivo at 20 mg/kg: 29.2%
Oryctolagus cuniculus
  inhibition: 85%
Rattus norvegicus [3]
  Activity: 20%
Rattus norvegicus [4]
  Activity: 15%
Rattus norvegicus [5]
  inhibition in vivo at 80 mg/kg: 77.1%
[6]
  LD50 at 24 h: > 1000 mg/kg
Rattus norvegicus [7]
  Activity: 70%
Rattus norvegicus [8]
  Activity: 100%
Rattus norvegicus [9]
  Activity: 50%
Rattus norvegicus [10]
  Activity: 10%
Rattus norvegicus [11]
  inhibition in vivo at 40 mg/kg: 30.4%

## Clc1ccccc1OCC1=NCCO1
Rattus norvegicus [1]
  ED50: 77.5 mg/kg
Rattus norvegicus [2]
  inhibition in vivo at 20 mg/kg: 13.7%
Rattus norvegicus [3]
  Activity: 80%
Rattus norvegicus [4]
  Activity: 30%
Rattus norvegicus [5]
  inhibition in vivo at 80 mg/kg: 45.5%
[6]
  LD50 at 24 h: > 1000 mg/kg
Rattus norvegicus [7]
  Activity: 40%
Rattus norvegicus [8]
  Activity: 60%
Rattus norvegicus [9]
  Activity: 20%
Rattus norvegicus [10]
  Activity: 40%
Rattus norvegicus [11]
  inhibition in vivo at 40 mg/kg: 22.2%

## Cc1ccccc1OCC1=NCCO1
Rattus norvegicus [1]
  ED50: 78.3 mg/kg
Rattus norvegicus [2]
  inhibition in vivo at 20 mg/kg: 3.1%
Oryctolagus cuniculus
  inhibition: 20%
Rattus norvegicus [3]
  Activity: 40%
Rattus norvegicus [4]
  Activity: 20%
Rattus norvegicus [5]
  inhibition in vivo at 80 mg/kg: 55.3%
[6]
  LD50 at 24 h: > 1000 mg/kg
Rattus norvegicus [7]
  Activity: 60%
Rattus norvegicus [8]
  Activity: 100%
Rattus norvegicus [9]
  Activity: 40%
Rattus norvegicus [10]
  Activity: 10%
Rattus norvegicus [11]
  inhibition in vivo at 40 mg/kg: 29.5%

## Fc1ccc(OCC2=NCCO2)cc1
Rattus norvegicus [1]
  ED50: 75.5 mg/kg
Rattus norvegicus [2]
  inhibition in vivo at 20 mg/kg: 18.5%
Rattus norvegicus [3]
  Activity: 75%
Rattus norvegicus [4]
  Activity: 25%
Rattus norvegicus [5]
  inhibition in vivo at 80 mg/kg: 40.5%
[6]
  LD50 at 24 h: > 1000 mg/kg
Rattus norvegicus [7]
  Activity: 40%
Rattus norvegicus [8]
  Activity: 50%
Rattus norvegicus [9]
  Activity: 25%
Rattus norvegicus [10]
  Activity: 50%
Rattus norvegicus [11]
  inhibition in vivo at 40 mg/kg: 30.2%

## Cc1cccc(OCC2=NCCO2)c1
Rattus norvegicus [1]
  ED50: 76.2 mg/kg
Rattus norvegicus [2]
  inhibition in vivo at 20 mg/kg: 16.6%
Oryctolagus cuniculus
  inhibition: 70%
Rattus norvegicus [3]
  Activity: 25%
Rattus norvegicus [4]
  Activity: 20%
Rattus norvegicus [5]
  inhibition in vivo at 80 mg/kg: 64.1%
[6]
  LD50 at 24 h: > 1000 mg/kg
Rattus norvegicus [7]
  Activity: 70%
Rattus norvegicus [8]
  Activity: 90%
Rattus norvegicus [9]
  Activity: 50%
Rattus norvegicus [10]
  Activity: 15%
Rattus norvegicus [11]
  inhibition in vivo at 40 mg/kg: 44.6%
